Source: ChEMBL document CHEMBL4513216, “Probing the Open Global Health Chemical Diversity Library for Multistage-Active Starting Points for Next-Generation Antimalarials” (ACS Infect Dis, 2020)

Experiment: Toxicity liver stage against HepG2, at 10uM
Assay type: cell-based
Design: test concentration 10 uM, cell line HepG2-A16-CD81EGFP
Conditions: human, HepG2-A16-CD81EGFP cells; read-out: INHIBITION
Procedure, shortened: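 Uninfected HepG2-A16-CD81EGFP cells, 3 × 10^3 per well, 1536-well, plated on prespotted compound at 10 μM final, parasite-free screening media added to match infected plates; puromycin 10 μM positive, DMSO 0.5% negative; run in parallel with 48 h PbLuc assay at 37 °C, 5% CO2; viability by CellTiter-Glo luminescence, normalized to controls.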

Compared with `CC1CN(C(=O)CN(Cc2ccco2)Cc2cccs2)CCO1` (centres undefined), `Cc1ccc(N2CC[C@H]3C[C@H](C(=O)NCc4ccco4)O[C@@H]3C2)cc1` is higher in cytotoxicity at 10 µM: -7.68% for the first, 8.8% for the second.

Compared with `Cc1nc(N2CCCC2)nc2c1CCN(C(=O)c1ccoc1C)CC2`, `Cc1sc2nc(CCN)nc(N3CCC(N4CCCC4)CC3)c2c1C` is higher in cytotoxicity at 10 µM: -111% for the first, -51.6% for the second.

First: Cc1noc([C@H]2C[C@@H]3CCN(CC4CCOCC4)C[C@H]3O2)n1
Second: O=C(NCC1CCOCC1)[C@H]1C[C@@H]2CCN(Cc3ccccc3)C[C@H]2O1
The cytotoxicity at 10 µM of the first is lower: -103% for the first, 1.03% for the second.

Going from `Cc1ncsc1CCC(=O)NC1CCN(c2ncccc2C#N)CC1` to `CCS(=O)(=O)c1ccc(N2CCC(NC(=O)c3ccccn3)CC2)cc1`, the cytotoxicity at 10 µM rises from 0.84% to 10.8%.

First: CC(=O)Nc1ccc2nc(-c3nccn3CC(C)(C)CO)ccc2c1
Second: CNc1cc(CCNC(=O)CC(C)C)nc(-c2ccccn2)n1
The cytotoxicity at 10 µM of the first is higher: 3.89% for the first, 1.26% for the second.

Going from `Fc1ccccc1NCc1nc2n(n1)CCCCC2` to `CC(CCN1CCCn2nc(CNS(C)(=O)=O)cc2C1)c1ccccc1` (centres undefined), the cytotoxicity at 10 µM rises from 2.02% to 8.85%.

First: CSCCCN1CCCC(Cn2ccnc2)C1 (centres undefined)
Second: Cc1nc(C)n(CC2CN(CCc3ccncc3)CCO2)n1 (centres undefined)
The cytotoxicity at 10 µM of the first is higher: 5.07% for the first, -14.7% for the second.

Compared with `COCC(=O)N1CCC(C(=O)c2cc(C)cnc2N)CC1`, `CC(=O)N1CCC(c2nccnc2C)CC1` is lower in cytotoxicity at 10 µM: 0.353% for the first, -2.82% for the second.

Compared with `Cn1cc(C2COC3(CCN(C(=O)c4ccn(C)n4)CC3)C2)cn1` (centres undefined), `Cn1cc(Cl)cc1C(=O)N1CCC2(CCCN(CC3CC3)C2=O)C1` (centres undefined) is higher in cytotoxicity at 10 µM: -66.5% for the first, 1.96% for the second.

Compared with `COCC(=O)N1CCCC2(CCN(CCN3CCCC3)CC2)C1`, `Cc1ncsc1CN1CC[C@H]2OCC[C@@]2(C(=O)N2CCCC2)C1` is higher in cytotoxicity at 10 µM: 4.71% for the first, 7.63% for the second.

Going from `Cc1cc(-c2cnc(NCc3ccccn3)nc2C(C)C)on1` to `O=C(NCc1cccs1)c1nc2c(o1)CN(c1ncccn1)C2`, the cytotoxicity at 10 µM rises from -1.51% to -0.664%.

First: CSc1cccc(NC(=O)CCC(=O)Nc2nccs2)c1
Second: CC(=O)N[C@@H](C)C(=O)NCc1cccnc1Oc1ccccc1F
The cytotoxicity at 10 µM of the first is lower: -5.05% for the first, -3.53% for the second.

Going from `Cc1ccoc1C(=O)N1CC[C@@H]2CN(C3CCOCC3)CCO[C@@H]2C1` to `O=C(NCC1CC1)[C@H]1C[C@@H]2CCN(CCc3ccccc3)C[C@H]2O1`, the cytotoxicity at 10 µM rises from -120% to -75.5%.

Compared with `N#CC1(NC(=O)COc2cc(Cl)cc(Cl)c2)CCSC1` (centres undefined), `N#CC1(NC(=O)c2nccc3ccccc23)CCC2(CC1)OCCO2` is lower in cytotoxicity at 10 µM: 7.95% for the first, 2.48% for the second.

First: O=C1CCNc2ncc(-c3ccccc3Cl)cc2CN1C1CC1
Second: O=C1CCC(=O)N1CCOc1nc(-c2ccccc2Cl)no1
The cytotoxicity at 10 µM of the first is higher: 8.89% for the first, 6.97% for the second.

`O=C1C[C@H]2[C@H](CCN2C(=O)c2ccno2)N1CC1CC1` and `O=C(NCc1cccnc1-n1cccn1)C1CC(=O)N(CC2CC2)C1` (centres undefined) are the same in cytotoxicity at 10 µM: 2.77% for the first, 2.77% for the second.

First: CN(Cc1nc2ccsc2c(=O)[nH]1)CC1CCCCC1
Second: CN1CCCC(c2cccc(CCC(N)=O)n2)C1 (centres undefined)
The cytotoxicity at 10 µM of the first is lower: -1.05% for the first, 2.9% for the second.

Compared with `CN(CCC(C)(C)O)C(=O)C1CCC(=O)N(Cc2ccc(Cl)cc2)C1` (centres undefined), `O=C1N[C@H]2OCCC[C@H]2[C@H](c2ccc(C(=O)O)cc2)N1` is lower in cytotoxicity at 10 µM: 7.67% for the first, -2.51% for the second.

First: Cc1cc(C)n(CC2CCCN2CC(=O)Nc2nncs2)n1 (centres undefined)
Second: Cc1nn(CCC(=O)NC2CCCOC2)c(C)c1C (centres undefined)
The cytotoxicity at 10 µM of the first is higher: 12.1% for the first, 2.06% for the second.

First: CCc1nc(C)cn1C(=O)Nc1ccc(F)cc1
Second: COC1CCN(C(=O)Nc2ccccc2)CC(=O)N(C)c2ccccc21 (centres undefined)
The cytotoxicity at 10 µM of the first is higher: 11.1% for the first, 2.94% for the second.

Going from `CNS(=O)(=O)c1cccc(C(C)NCc2nccn2C(C)C)c1` (centres undefined) to `Cc1nn(C)c(N(C)C)c1CNC(C)c1cccnc1` (centres undefined), the cytotoxicity at 10 µM rises from -12.6% to -2.8%.

Compared with `CC(C)n1ccnc1C1CCN(C(=O)C2COc3ccccc3O2)CC1` (centres undefined), `c1cncc(CN2CCC(c3ccc4c(c3)OCO4)CC2)c1` is higher in cytotoxicity at 10 µM: -8.28% for the first, -0.415% for the second.

Going from `COc1cc(Oc2cnc3ccccc3n2)ccc1CN1CCCC1` to `COc1ccccc1CN1CCC(c2nccc(C)n2)C1` (centres undefined), the cytotoxicity at 10 µM falls from 5.27% to 3.44%.

Going from `CC(C)(C)CC1CCCN1Cc1nc(-c2ccco2)no1` (centres undefined) to `Cc1nc(CN2CCCC(N(C)Cc3nc(CC(C)C)no3)C2)no1` (centres undefined), the cytotoxicity at 10 µM rises from 4.11% to 5.35%.

Going from `COc1ccc(C2(C(=O)N3C[C@@H](C(=O)O)[C@H](C(C)C)C3)CC2)cc1` to `O=C(O)[C@@H]1CN(C(=O)CSCC2CC2)C[C@H]1c1ccccn1`, the cytotoxicity at 10 µM rises from -8.36% to 5.35%.

Compared with `COCCNC(=O)CNC(=O)c1nc(Cc2c(Cl)cccc2Cl)no1`, `O=C(NCCCN1CCCC1=O)c1nc(-c2ccc3[nH]ccc3c2)no1` is lower in cytotoxicity at 10 µM: 5.64% for the first, -3.43% for the second.

Compared with `Cc1nccn1CC1CCCN1S(=O)(=O)Cc1ccccc1F` (centres undefined), `CCCS(=O)(=O)N1C[C@@H](c2ccccc2)[C@@]2(CCNC2=O)C1` is lower in cytotoxicity at 10 µM: -3.33% for the first, -109% for the second.

Going from `COCCCn1ccc(NS(=O)(=O)c2cc(F)c(C)cc2F)n1` to `CNS(=O)(=O)CCNc1cc(C)nc2cc(C)nn12`, the cytotoxicity at 10 µM falls from 19.1% to 6.95%.

Compared with `CC(C(=O)Nc1ncccn1)N1CCCN(c2nccs2)CC1` (centres undefined), `O=C(NCCS(=O)(=O)N1CCN(c2ncccn2)CC1)C1CC1` is lower in cytotoxicity at 10 µM: -2.55% for the first, -4.15% for the second.

Going from `CC1CNC(=O)CCN1Cc1cc(O)c2cccc(F)c2n1` (centres undefined) to `COc1cc(C2CC(=O)Nc3c2cnn3C)ccc1O` (centres undefined), the cytotoxicity at 10 µM rises from -4.5% to 45.5%.

Going from `CC(C)CNC(=O)c1cc2c(s1)CCN2S(C)(=O)=O` to `Cn1cnc(S(=O)(=O)NCC(O)c2ccc3c(c2)CCO3)c1` (centres undefined), the cytotoxicity at 10 µM falls from -0.522% to -6.28%.

Compared with `CCN(CC1CN(Cc2c(C)noc2C)CCO1)c1cccnn1` (centres undefined), `O=C(CC1CN(Cc2ccccc2)CCO1)Nc1ccsc1` (centres undefined) is lower in cytotoxicity at 10 µM: -7.99% for the first, -16.4% for the second.

First: COCC(=O)N1CCN(S(=O)(=O)c2ccccc2)[C@H]2CS(=O)(=O)C[C@H]21
Second: COC(=O)[C@@H]1CCCN1C(=O)c1cn(C/C=C/c2ccccc2)nn1
The cytotoxicity at 10 µM of the first is higher: 4.84% for the first, 3.61% for the second.

Compared with `CN1CCN(C(=O)c2cnsn2)c2ccc(F)cc21`, `O=C(CCC1CCCCO1)NCc1cnn(-c2ccc(F)cc2F)c1` (centres undefined) is lower in cytotoxicity at 10 µM: 3.47% for the first, -11.4% for the second.

Going from `O=C(c1ccccn1)N1CCc2nc(-c3cnccn3)nc(O)c2C1` to `COCc1ccc(C(=O)N2CCC(c3cc4nccnc4[nH]3)CC2)cc1`, the cytotoxicity at 10 µM falls from 0.487% to -39%.

Compared with `COc1ccccc1OC1(C(=O)O)CCN(c2ncccc2F)CC1`, `COc1ccccc1OCc1cc(C(=O)N2CCOCC2CO)n[nH]1` (centres undefined) is higher in cytotoxicity at 10 µM: -12.9% for the first, -3.94% for the second.

Compared with `CCN(c1cccc(F)c1)S(=O)(=O)c1cc(C(=O)O)cc2c1CCC2`, `COc1cccc(CN2CCCC(c3cc(C(N)=O)[nH]n3)C2)c1` (centres undefined) is lower in cytotoxicity at 10 µM: 10.5% for the first, -1.67% for the second.

Going from `CCc1cc(O)nc(C2CCCN(Cc3ccncc3)C2)n1` (centres undefined) to `CCN1CCCC(c2c(-c3ccccc3)ncn2Cc2csc(N)n2)C1` (centres undefined), the cytotoxicity at 10 µM rises from -7.05% to -0.386%.

Going from `COc1cc(NC(=O)c2nc3ccccc3n(C)c2=O)cc(OC)c1` to `CNC(=O)c1cn(C)c(-c2nc3cc(NC(C)=O)ccc3n2C)c1OC`, the cytotoxicity at 10 µM falls from 7.67% to -42.5%.

Compared with `Cc1cccc(-n2c(C)cc(=O)[nH]c2=O)c1C`, `COC(=O)C1=NN2C(=NS(=O)(=O)c3ccccc32)N1` is lower in cytotoxicity at 10 µM: -2% for the first, -8.57% for the second.

First: COC(=O)CNc1ccc(-c2nc(Cc3ccc(OC)cc3)no2)cn1
Second: Cc1ccnc(C2CN(Cc3ccc(-c4ccccc4C(=O)O)o3)C2)n1
The cytotoxicity at 10 µM of the first is lower: 1.06% for the first, 2.51% for the second.

Going from `CCc1nnc2n1CCN(C(=O)C(C)Oc1ccc(C#N)cc1)C2` (centres undefined) to `O=C(Cc1ccc(F)cc1)N1CCn2c(Cn3cncn3)cnc2C1`, the cytotoxicity at 10 µM falls from -7.04% to -67.3%.

Going from `c1csc(CNc2ccccc2Cn2cncn2)c1` to `CC(Cn1cccn1)NC(=O)NCCc1cccs1` (centres undefined), the cytotoxicity at 10 µM falls from 11.5% to -15.3%.

Going from `O=C(CCn1cncn1)Nc1ccc(F)cc1OCC1CC1` to `CCOCCCC(=O)Nc1cccnc1-n1ccnc1C`, the cytotoxicity at 10 µM rises from -2.58% to 9.21%.

Going from `Cc1cc(Nc2nc(C)cc(C)n2)cc(C2CCCN2)n1` (centres undefined) to `Cc1nc(CCN)cc(N(C)Cc2nc3ccc(F)cc3[nH]2)n1`, the cytotoxicity at 10 µM falls from 0.407% to -0.581%.

Going from `CC1CN(CC(=O)NCCc2ccncc2)Cc2ccccc2O1` (centres undefined) to `CC(C)(C)C(=O)NCCC(=O)NCCc1ccn(-c2ccccc2)n1`, the cytotoxicity at 10 µM falls from -0.369% to -8.89%.

Compared with `Cc1ncc2c(n1)CN(Cc1nc(-c3ccsc3)oc1C)CC2`, `Cc1cccc(-c2nc(N)nc3c2CN(C(=O)C2CCCC2)C3C)c1` (centres undefined) is higher in cytotoxicity at 10 µM: 1.97% for the first, 13.2% for the second.

Compared with `Cc1nc2n(n1)CC(NCc1cc(Cl)c3c(c1)OCCO3)CC2` (centres undefined), `Cc1nc(C)n(CC2CCCN(c3ncnc4c3CCC4)C2)n1` (centres undefined) is higher in cytotoxicity at 10 µM: -6.14% for the first, 30.5% for the second.

First: O=C(NC[C@]12COC[C@H]1CN(Cc1cccnc1)C2)C1CCC1
Second: Cc1cccc(CN2C(=O)CC[C@@H]3[C@H]2CCN3Cc2cccnc2)n1
The cytotoxicity at 10 µM of the first is lower: -105% for the first, -74.6% for the second.

Going from `CC1(c2ccccc2)CCCN(Cc2cncn2C2CC2)C1` (centres undefined) to `Cn1cc(CN2CCCC(n3c(=O)oc4ccccc43)C2)cn1` (centres undefined), the cytotoxicity at 10 µM rises from -1.06% to -0.18%.

First: CCCc1cc(=O)[nH]c(-c2cccc(CN3CCN4CCCC4C3)c2)n1 (centres undefined)
Second: CCN1CCCC(O)(CNCc2ccc3c(c2)OCO3)C1 (centres undefined)
The cytotoxicity at 10 µM of the first is lower: -15.2% for the first, 2.34% for the second.

Going from `COCc1nc2cc(NCc3ncc[nH]3)ccc2o1` to `Cc1ccc(CN(C)C(=O)CN2CC(n3cccn3)C2)o1`, the cytotoxicity at 10 µM rises from -4.52% to -0.0582%.

Going from `CC(C)[C@H]1CN(Cc2c[nH]nn2)C[C@@H]1NC(=O)C1CCOCC1` to `Cn1cc(CN2C[C@@H](NC(=O)c3cscn3)[C@H]3OCCC[C@H]32)cn1`, the cytotoxicity at 10 µM falls from 22.3% to -11.7%.

Compared with `O=C(CC1[C@H]2CN(C(=O)c3cccnc3)C[C@@H]12)Nc1cccnc1` (some centres undefined), `O=C(CN1C(=O)CCC1=O)N1CCC(S(=O)(=O)Cc2ccco2)CC1` is lower in cytotoxicity at 10 µM: 7.37% for the first, 3.79% for the second.

For `CCOc1nnc(CNC2CCCN(c3ccc(C)nn3)C2)s1` (centres undefined), the cytotoxicity at 10 µM was -9.31%.
